SR-BI uptake up – SR-BI HDL lipid transfer activation. CHO ldlA[mSR-BI] cells, DiI-HDL uptake fluorescence, 3 h; 100 = double the neutral-control signal. activation, % at 12.5 µM. 320,000 compounds, 0.096% hits;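 active = mean replicate activation of at least 60% and every replicate at or above 60%; inconclusive = mean or all-replicate condition met, but not both; inactive = mean below 60% and not all replicates reaching 60%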;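 note: 0% = median plate neutral-control signal and 100% = twice that signal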
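Test system: SR-BI-overexpressing, LDLR-lacking CHO cells. Measured by: DiI fluorescence, bottom read. Medium: Ham's F12 with 0.5% BSA, HEPES 25 mM, pH 7.4. Timing: 3 h uptake period with compound, 37 °C.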
CAL PDZ FP-1 – blocks peptide binding to human CAL PDZ domain | Q9HD26 | purified CAL PDZ, TMR-peptide fluorescence polarization, 1 h | inhibition, % at 20 µM | 330,000 compounds, 0.02% hits;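 active = highest replicate inhibition of at least 40%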;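 note: plate controls were DMSO neutral control wells for no effect and unlabeled competitor peptide control wells for full effect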
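Material: tagged CAL PDZ domain; buffer or medium: 25 mM sodium phosphate pH 7.4, 150 mM NaCl, TCEP, IgG, Thesit; compound dosing: single point, 20 µM; schedule: 1 h incubation at room temperature before polarization reading; measured by: FP readout, S and P plane fluorescence; read-out basis: percent inhibition from loss of millipolarization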
dFosB activator – enhances mouse delta FosB homodimer DNA binding | P13346 | 340,000 compounds, 0.99% hits | purified delta FosB, TAMRA-CDK5 oligo fluorescence polarization; percent of positive-control signal above neutral wells | AID 493131 | activation, % at 25 µM;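 active = mean activation above about 17%, with every replicate also reaching it, limit read from the data, passing the limit was not always enough; inconclusive = only one of the two conditions met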
SR-BI HDL uptake – inhibitors of mouse SR-BI mediated HDL lipid uptake | AID 488896 | inhibition, % at 12.5 µM | Q61009 | 320,000 compounds, 0.96% hits | ldlA[mSR-BI] CHO cells, DiI-HDL uptake fluorescence, 3 h;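 active = mean replicate inhibition of at least 70% and a set share of replicates each scoring 70 or more; inconclusive = meets just one of the two criteria; inactive = fails both criteria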;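 note: 0% = median of neutral control wells and 100% = median of positive control wells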
Target sequence (Q61009 whole entry, looked up): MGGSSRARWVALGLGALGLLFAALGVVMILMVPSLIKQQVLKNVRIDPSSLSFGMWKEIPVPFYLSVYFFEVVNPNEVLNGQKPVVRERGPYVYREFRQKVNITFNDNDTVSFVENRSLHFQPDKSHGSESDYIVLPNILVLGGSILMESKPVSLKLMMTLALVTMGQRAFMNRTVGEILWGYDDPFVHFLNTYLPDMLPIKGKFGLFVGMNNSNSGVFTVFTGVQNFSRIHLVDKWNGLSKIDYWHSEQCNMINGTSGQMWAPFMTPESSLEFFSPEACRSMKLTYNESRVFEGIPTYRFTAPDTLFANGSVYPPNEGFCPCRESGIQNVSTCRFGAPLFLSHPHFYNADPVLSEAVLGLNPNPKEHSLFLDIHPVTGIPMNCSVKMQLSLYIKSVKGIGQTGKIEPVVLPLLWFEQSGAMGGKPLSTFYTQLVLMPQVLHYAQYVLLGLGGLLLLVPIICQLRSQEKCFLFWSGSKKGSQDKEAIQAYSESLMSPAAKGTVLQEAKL
CAL PDZ FP-2 – inhibitors of human CAL PDZ peptide binding. Q9HD26. purified CAL PDZ, TMR-peptide fluorescence polarization, 1 h. inhibition, % at 24.9 µM. 300,000 compounds, 0.92% hits. AID 602252;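 active = mean inhibition of at least 30% with at least half of replicates also reaching 30%; inconclusive = no clear call, values can overlap the other calls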;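 note: 0% = DMSO neutral control and 100% = excess unlabeled competitor peptide PRC23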
The depositor's hits bear a star; ? = inconclusive; / = no result given. The list is not random: actives were taken first. Their share in the collection is about 2.8%.

SMILES	SR-BI uptake up	CAL PDZ FP-1	dFosB activator	SR-BI HDL uptake	CAL PDZ FP-2
Nc1nc(COC(=O)C2CC(=O)N(CCc3ccccc3)C2)nc(Nc2ccccc2)n1 (centres undefined)	8	-1	1	-8	-1
Cc1ccc(C)c(N2CCN(S(=O)(=O)c3cc4c(cc3Cl)NC(=O)CO4)CC2)c1	-10	1	12	10	/
CCn1cc(/C=N\NC(=O)c2csc3ccccc23)c(C)n1	-30	/	-12	30	32*
CC(C)C[C@H]1CN([C@@H](CC(C)C)CN2CCC[C@@H]2CN2C(=O)C(=O)NC[C@@H]2Cc2ccccc2)C(=O)C(=O)N1CC1CCCCC1	8	0	-19	-8	-9
Cc1cccn2c(=O)c3cc(C(=O)NCCc4ccccc4)c(=N)n(Cc4ccco4)c3nc12	16	-5	5	-16	1
CCOc1ccccc1NC(=O)C(=O)N/N=C/c1cc(Br)ccc1O	-126	0	5	126*	67*
O=[N+]([O-])c1cc(-c2ccc(/C=N\n3cnnc3)o2)cc([N+](=O)[O-])c1	-2	-1	-6	2	-6
COC(=O)/C=C/COc1ccccc1[N+](=O)[O-]	3	1	-5	-3	35*
COc1ccc(C)cc1Nc1n[n+](-c2ccccc2)c(-c2cc([N+](=O)[O-])cc(OC)c2O)s1	-95	0	-5	95*	-2
COc1ccc(C2/C=C\CN(S(=O)(=O)c3cccc4cccnc34)CC(=O)N2Cc2ccc(F)cc2)cc1 (centres undefined)	-53	0	6	53	-1
CCOc1ccc(C(F)(F)F)cc1NC(=O)c1ccc(OC)c([N+](=O)[O-])c1	-80	-3	-5	80*	-7
COc1cc(/C=N/NC(=O)c2nc(-c3ccccc3)n(-c3ccccc3)n2)ccc1O	-35	-1	-6	35	-3
CC(=O)C1=C(C)NC(=S)NC1c1cc([N+](=O)[O-])ccc1O (centres undefined)	53	2	-1	-53	64*
CCC(C(=O)NC1CCCC1)N(C(=O)c1snc(C(N)=O)c1N)c1ccc(C)cc1C (centres undefined)	/	-2	-4	/	/
CN(CC(=O)NCCc1ccc(S(N)(=O)=O)cc1)S(=O)(=O)c1ccc(Br)s1	/	-2	2	/	-3
O=C(N/N=C/c1cn(-c2cccs2)nc1-c1ccccc1)c1ccccc1Br	4	-4	-4	-4	-1
COc1cc(C2=NOC(C(=O)N3CCCCCC3)C2)cc(OC)c1OC (centres undefined)	-10	1	0	10	-4
CC(=O)Nc1cccc(/C(C)=N/NC(N)=S)c1	-82	-1	-9	82*	-1
CCOC(=O)CC(=O)Nc1nnc(C(C)C)s1	3	-1	-8	-3	38*
CCOC(=O)NC(=O)COC(=O)CCCSc1nc2ccccc2s1	11	71*	-8	-11	-1
COc1cc(/C=N/NC(=O)c2cccc([N+](=O)[O-])c2)ccc1OCc1ccccc1	-89	0	-4	89*	2
CCN(C(=O)COc1ccc(N(C)S(=O)(=O)c2ccc(NC(C)=O)cc2)cc1)C1CCCCC1	-23	-1	-9	23	-4
Cc1ccc(C(=O)NC2CCN(CC(=O)Nc3cccc([N+](=O)[O-])c3)CC2)cc1	5	-3	-20	-5	2
CC1CCCN(C(=O)COC(=O)CNC(=O)c2sc3ccccc3c2Cl)C1 (centres undefined)	-16	-1	-9	16	-6
COc1ccccc1CN1CCN(S(=O)(=O)c2ccc(C)cc2)CC1	28	0	3	-28	-5
SMILES	SR-BI uptake up	CAL PDZ FP-1	dFosB activator	SR-BI HDL uptake	CAL PDZ FP-2
CN(C)S(=O)(=O)N1CCN(S(=O)(=O)c2ccccc2)CC1	19	0	8	-19	59*
CN1CCN(CC(=O)NN2CC(=O)N(c3ccc(F)cc3)CC2=O)CC1	0	0	2	0	52*
COc1cc(Cl)ccc1OCc1cc(C(=O)N(C)Cc2cccc3cnccc23)no1	-46	-1	-1	46	1
N#C/C(=C\c1coc2ccc(O)cc2c1=O)C(=O)Nc1nc2ccccc2s1	-49	0	-23	49	-3
O=[N+]([O-])c1ccc(-c2c(-c3ccccc3)ncc3cc(F)ccc23)cc1	-86	0	3	86*	1
C#CCOCCOCCOCCNc1nc(N2CCN(C(=O)[C@H]([C@@H](C)CC)n3cc([C@@H](N)Cc4ccc(O)cc4)nn3)CC2)nc(N2CCN(C(=O)[C@H](Cc3cc4ccccc4[nH]3)n3cc([C@@H](N)CC(C)C)nn3)CC2)n1	41	0	23*	-41	5
O=C(N/N=C/c1cn(-c2cccs2)nc1-c1ccccc1)c1ccccc1O	-86	-5	-12	86*	-4
NS(=O)(=O)c1ccc(CCNC(=O)c2cc(-c3ccccc3)nc3ccccc23)cc1	-80	-1	3	80*	0
Cc1cccc(/C=C/c2onc(C)c2S(=O)(=O)N2CCC(C(=O)NC(C)(C)C)CC2)c1	-77	0	-10	77*	/
CCCCSc1nnc(-c2ccccc2)c2ccccc12	-74	-1	-12	74*	-5
C#CCSc1nc(=O)c2cccnc2n1-c1ccc(C)cc1	19	0	-8	-19	3
Cc1c(-c2ccccc2)nc2ccccc2c1C(=O)Oc1ccc([N+](=O)[O-])cc1	-88	-2	-7	88*	-2
Cc1ccc(N(C)C(=O)C2CCCN2S(=O)(=O)c2cccc3nsnc23)cc1 (centres undefined)	-7	1	-4	7	70*
COc1cccc(NC(=O)CSc2ccc3nnc(CCNC(=O)c4ccccc4)n3n2)c1	0	-3	-3	0	-3
Nc1cc(N)nc(SCC(=O)N2CCN(S(=O)(=O)c3ccccc3)CC2)n1	21	1	-7	-21	-3
O=C(NN=Cc1c(O)ccc2ccccc12)c1ccncc1	-97	-2	8	97*	-6
CCCCN1C(=O)C(=O)N(CC(=O)N2CCc3ccccc32)C1=O	18	-1	0	-18	0
Cc1cc(C)n(-c2ccc(C(=O)Nc3cc(C(F)(F)F)ccc3N3CCOCC3)cc2)n1	-60	1	-3	60	-5
CCOc1ccc(S(=O)(=O)N2CCN(CC(O)COc3cccc([N+](=O)[O-])c3)CC2)cc1 (centres undefined)	5	-2	-3	-5	-3
CCOc1ccc(S(=O)(=O)N2Cc3ccccc3CC2C(=O)O)cc1 (centres undefined)	-7	1	0	7	51*
CC(C)[C@H](NC(=O)[C@@H]1CSC2c3ccccc3C(=O)N21)C(=O)NC1CCCCC1 (some centres undefined)	9	-3	-3	-9	-3
CCOc1c(C)cnc2c1c(=O)n(Cc1ccccc1F)c(=O)n2C	0	0	-1	0	/
CCC1=NN(C(=O)c2ccc(C)cc2)C(O)(c2ccc(Br)cc2)C1 (centres undefined)	103*	-2	-10	-103	-4
CCN(CC)C(=O)c1cn(CCC#N)nc1-c1ccc2ccccc2c1	/	/	-5	/	-5

Assay outcomes deposited in PubChem by Broad Institute.
